{"source": "ChEMBL document CHEMBL5724801", "about": "“EUbOPEN Chemogenomics Library - Multiplex” (2024)", "note": "“And” between values parts separate entries of the source, which are not always exact repeats. Equal values may be shown once.", "data": [{"test_system": "U2OS", "test": "(§1) Multiplex assay against U2OS", "assay_type": "toxicity, cell-based", "conditions": "human, 12 h, 1 µM, compound concentration 1 uM", "procedure,_shortened": "(§2)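 Cells stained live at seeding with Hoechst33342, BioTracker Green Microtubule Cytoskeleton Dye, MitoTracker Red and Annexin V Alexa Fluor 680 were imaged on a CQ1 microscope at 37°C and 5% CO2 after compound addition. Their classification by CellPathfinder machine-learning gating ran from Hoechst high-intensity objects versus normal cells, to healthy, pyknosed or fragmented nuclei among normal cells, to mitotic or apoptotic among pyknosed cells. Tubulin, mitochondrial-mass and membrane-permeability phenotypes are per cents of healthy-nucleus cells.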", "values": [{"smiles": "CCCCC(=O)N(Cc1ccc(-c2ccccc2-c2nnn[nH]2)cc1)[C@H](C(=O)O)C(C)C", "Population Apoptotic (%)": "85% and 100%", "Population Fragmented Nuclei (%)": "28% and 15%", "Population Healthy Nuclei (%)": "63% and 79%", "Population Hoechst High Intensity Objects (%)": "1% and 3%", "Population Membrane Permeable-Phenotype (%)": "8% and 9%", "Population Mitochondria Different-Phenotype (%)": "3% and 5%", "Population Mitotic Cells (%)": "14% and 0%", "Population Normal (%)": "98% and 96%", "Population Pyknosed Nuclei (%)": "8% and 4%", "Population Tubulin-Different-Phenotype (%)": "4% and 2%", "Total Cell Count": "259 and 130"}, {"smiles": "CNC[C@H](O)c1ccc(O)c(O)c1", "note": "[EPINEPHRINE]", "Population Apoptotic (%)": "88% and 80%", "Population Fragmented Nuclei (%)": "35% and 17%", "Population Healthy Nuclei (%)": "56% and 77%", "Population Hoechst High Intensity Objects (%)": "2% and 0%", "Population Membrane Permeable-Phenotype (%)": "5% and 7%", "Population Mitochondria Different-Phenotype (%)": "1% and 2%", "Population Mitotic Cells (%)": "11% and 20%", "Population Normal (%)": "97% and 100%", "Population Pyknosed Nuclei (%)": "7% and 5%", "Population Tubulin-Different-Phenotype (%)": "2% and 4%", "Total Cell Count": "229 and 92"}]}, {"test_system": "U2OS", "test": "as §1", "assay_type": "toxicity, cell-based", "conditions": "human, 12 h, 10 µM, compound concentration 10 uM", "procedure,_shortened": "as §2", "values": [{"smiles": "CCCCC(=O)N(Cc1ccc(-c2ccccc2-c2nnn[nH]2)cc1)[C@H](C(=O)O)C(C)C", "Population Apoptotic (%)": "75%", "Population Fragmented Nuclei (%)": "35% and 24%", "Population Healthy Nuclei (%)": "55% and 71%", "Population Hoechst High Intensity Objects (%)": "1% and 0%", "Population Membrane Permeable-Phenotype (%)": "3% and 1%", "Population Mitochondria Different-Phenotype (%)": "2%", "Population Mitotic Cells (%)": "25%", "Population Normal (%)": "98% and 99%", "Population Pyknosed Nuclei (%)": "9% and 3%", "Population Tubulin-Different-Phenotype (%)": "2% and 0%", "Total Cell Count": "218 and 108"}, {"smiles": "CNC[C@H](O)c1ccc(O)c(O)c1", "note": "[EPINEPHRINE]", "Population Apoptotic (%)": "92% and 86%", "Population Fragmented Nuclei (%)": "41% and 33%", "Population Healthy Nuclei (%)": "45% and 50%", "Population Hoechst High Intensity Objects (%)": "6% and 9%", "Population Membrane Permeable-Phenotype (%)": "7% and 6%", "Population Mitochondria Different-Phenotype (%)": "1% and 2%", "Population Mitotic Cells (%)": "8% and 13%", "Population Normal (%)": "93% and 90%", "Population Pyknosed Nuclei (%)": "13% and 15%", "Population Tubulin-Different-Phenotype (%)": "4% and 6%", "Total Cell Count": "199 and 105"}]}, {"test_system": "U2OS", "test": "as §1", "assay_type": "toxicity, cell-based", "conditions": "human, 24 h, 1 µM, compound concentration 1 uM", "procedure,_shortened": "as §2", "values": [{"smiles": "CCCCC(=O)N(Cc1ccc(-c2ccccc2-c2nnn[nH]2)cc1)[C@H](C(=O)O)C(C)C", "Population Apoptotic (%)": "86% and 83%", "Population Fragmented Nuclei (%)": "23% and 10%", "Population Healthy Nuclei (%)": "68% and 77%", "Population Hoechst High Intensity Objects (%)": "2% and 6%", "Population Membrane Permeable-Phenotype (%)": "5% and 9%", "Population Mitochondria Different-Phenotype (%)": "3% and 6%", "Population Mitotic Cells (%)": "13% and 16%", "Population Normal (%)": "97% and 93%", "Population Pyknosed Nuclei (%)": "7% and 12%", "Population Tubulin-Different-Phenotype (%)": "2% and 7%", "Total Cell Count": "289 and 158"}, {"smiles": "CNC[C@H](O)c1ccc(O)c(O)c1", "note": "[EPINEPHRINE]", "Population Apoptotic (%)": "84% and 75%", "Population Fragmented Nuclei (%)": "28% and 19%", "Population Healthy Nuclei (%)": "64% and 68%", "Population Hoechst High Intensity Objects (%)": "2%", "Population Membrane Permeable-Phenotype (%)": "6% and 7%", "Population Mitochondria Different-Phenotype (%)": "1% and 5%", "Population Mitotic Cells (%)": "15% and 25%", "Population Normal (%)": "97%", "Population Pyknosed Nuclei (%)": "7% and 11%", "Population Tubulin-Different-Phenotype (%)": "2% and 1%", "Total Cell Count": "278 and 105"}]}, {"test_system": "U2OS", "test": "as §1", "assay_type": "toxicity, cell-based", "conditions": "human, 24 h, 10 µM, compound concentration 10 uM", "procedure,_shortened": "as §2", "values": [{"smiles": "CCCCC(=O)N(Cc1ccc(-c2ccccc2-c2nnn[nH]2)cc1)[C@H](C(=O)O)C(C)C", "Population Apoptotic (%)": "82% and 84%", "Population Fragmented Nuclei (%)": "31% and 22%", "Population Healthy Nuclei (%)": "59% and 67%", "Population Hoechst High Intensity Objects (%)": "2% and 0%", "Population Membrane Permeable-Phenotype (%)": "3% and 4%", "Population Mitochondria Different-Phenotype (%)": "2% and 8%", "Population Mitotic Cells (%)": "17% and 15%", "Population Normal (%)": "97% and 100%", "Population Pyknosed Nuclei (%)": "8% and 9%", "Population Tubulin-Different-Phenotype (%)": "2% and 6%", "Total Cell Count": "272 and 135"}, {"smiles": "CNC[C@H](O)c1ccc(O)c(O)c1", "note": "[EPINEPHRINE]", "Population Apoptotic (%)": "94% and 100%", "Population Fragmented Nuclei (%)": "39% and 31%", "Population Healthy Nuclei (%)": "50% and 45%", "Population Hoechst High Intensity Objects (%)": "9% and 11%", "Population Membrane Permeable-Phenotype (%)": "11% and 2%", "Population Mitochondria Different-Phenotype (%)": "5% and 0%", "Population Mitotic Cells (%)": "5% and 0%", "Population Normal (%)": "90% and 88%", "Population Pyknosed Nuclei (%)": "10% and 22%", "Population Tubulin-Different-Phenotype (%)": "6% and 2%", "Total Cell Count": "195 and 96"}]}, {"test_system": "U2OS", "test": "as §1", "assay_type": "toxicity, cell-based", "conditions": "human, 48 h, 1 µM, compound concentration 1 uM", "procedure,_shortened": "as §2", "values": [{"smiles": "CCCCC(=O)N(Cc1ccc(-c2ccccc2-c2nnn[nH]2)cc1)[C@H](C(=O)O)C(C)C", "Population Apoptotic (%)": "86% and 85%", "Population Fragmented Nuclei (%)": "17% and 20%", "Population Healthy Nuclei (%)": "75% and 68%", "Population Hoechst High Intensity Objects (%)": "2% and 3%", "Population Membrane Permeable-Phenotype (%)": "5% and 7%", "Population Mitochondria Different-Phenotype (%)": "3%", "Population Mitotic Cells (%)": "13% and 15%", "Population Normal (%)": "97% and 96%", "Population Pyknosed Nuclei (%)": "7% and 10%", "Population Tubulin-Different-Phenotype (%)": "2% and 3%", "Total Cell Count": "397 and 201"}, {"smiles": "CNC[C@H](O)c1ccc(O)c(O)c1", "note": "[EPINEPHRINE]", "Population Apoptotic (%)": "87% and 92%", "Population Fragmented Nuclei (%)": "24% and 18%", "Population Healthy Nuclei (%)": "66% and 72%", "Population Hoechst High Intensity Objects (%)": "0%", "Population Membrane Permeable-Phenotype (%)": "9% and 4%", "Population Mitochondria Different-Phenotype (%)": "5% and 3%", "Population Mitotic Cells (%)": "12% and 7%", "Population Normal (%)": "99%", "Population Pyknosed Nuclei (%)": "9%", "Population Tubulin-Different-Phenotype (%)": "4% and 2%", "Total Cell Count": "333 and 150"}]}, {"test_system": "U2OS", "test": "as §1", "assay_type": "toxicity, cell-based", "conditions": "human, 48 h, 10 µM, compound concentration 10 uM", "procedure,_shortened": "as §2", "values": [{"smiles": "CCCCC(=O)N(Cc1ccc(-c2ccccc2-c2nnn[nH]2)cc1)[C@H](C(=O)O)C(C)C", "Population Apoptotic (%)": "83% and 87%", "Population Fragmented Nuclei (%)": "22% and 21%", "Population Healthy Nuclei (%)": "70% and 60%", "Population Hoechst High Intensity Objects (%)": "1% and 4%", "Population Membrane Permeable-Phenotype (%)": "6% and 4%", "Population Mitochondria Different-Phenotype (%)": "2% and 3%", "Population Mitotic Cells (%)": "16% and 12%", "Population Normal (%)": "98% and 95%", "Population Pyknosed Nuclei (%)": "7% and 17%", "Population Tubulin-Different-Phenotype (%)": "2% and 6%", "Total Cell Count": "347 and 188"}, {"smiles": "CNC[C@H](O)c1ccc(O)c(O)c1", "note": "[EPINEPHRINE]", "Population Apoptotic (%)": "92% and 94%", "Population Fragmented Nuclei (%)": "41% and 36%", "Population Healthy Nuclei (%)": "44% and 40%", "Population Hoechst High Intensity Objects (%)": "10% and 17%", "Population Membrane Permeable-Phenotype (%)": "15% and 24%", "Population Mitochondria Different-Phenotype (%)": "8% and 13%", "Population Mitotic Cells (%)": "7% and 5%", "Population Normal (%)": "89% and 82%", "Population Pyknosed Nuclei (%)": "14% and 23%", "Population Tubulin-Different-Phenotype (%)": "10% and 13%", "Total Cell Count": "215 and 87"}]}]}
